Converted amounts (≈) assume the structure as drawn.
Key:
Format in all cases: functional
Plutella xylostella [1] = experiment: Insecticidal activity against second-instar larval stage of Plutella xylostella (diamondback moth) in fresh cabbage leaves assessed as mortality treated for 15 secs before larval infestation by leaf disk assay; details: foliar
Tetranychus cinnabarinus [2] = experiment: Toxic ratio, ratio of Chlorfenapyr LC50 to compound LC50 for adult two spot Tetranychus cinnabarinus (carmine spider mite) measured after 24 hr by slide immersion method
Tetranychus cinnabarinus [3] = experiment: Acaricidal activity against adult two spot Tetranychus cinnabarinus (carmine spider mite) assessed as mortality at 25 +/-2 degC treated for 10 secs measured after 24 hr by slide immersion method
Summary of the method: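 Thirty adult female mites were fixed dorsally on double-sided tape on a slide with a small brush. Slides were immersed and shaken for 10 s in diluted test solution, and excess liquid was removed. Slides were then held at 25 ± 2 °C in a Petri dish with moist filter paper. Dead mites were counted at 24 h. There were 3 replicates of 30 mites each, with chlorfenapyr as standard. LC50 was obtained by Finney probit analysis.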

Tetranychus cinnabarinus [4] = experiment: Acaricidal activity against adult Tetranychus cinnabarinus (carmine spider mite) in sieva bean plants assessed as mortality at 50 mg/kg treated for 3 secs measured after 2 days; details: 48 h
Tetranychus cinnabarinus [5] = experiment: Acaricidal activity against adult Tetranychus cinnabarinus (carmine spider mite) in sieva bean plants assessed as mortality at 100 mg/kg treated for 3 secs measured after 2 days; details: 48 h
Tetranychus cinnabarinus [6] = experiment: Acaricidal activity against adult Tetranychus cinnabarinus (carmine spider mite) in sieva bean plants assessed as mortality at 200 mg/kg treated for 3 secs measured after 2 days; details: 48 h
Culex pipiens pallens [7] = experiment: Insecticidal activity against fourth-instar larval stage of Culex pipiens pallens (mosquito) assessed as mortality at 0.10 mg/kg at 25 +/-1 degC after 2 days; details: 48 h
Summary of the method: (§1)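 Test solutions were prepared by adding 1 mL of each concentrated dilution to 99 mL water. Bioassays were run at 25 ± 1 °C on laboratory-reared insects.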

Culex pipiens pallens [8] = experiment: Insecticidal activity against fourth-instar larval stage of Culex pipiens pallens (mosquito) assessed as mortality at 0.25 mg/kg at 25 +/-1 degC after 2 days; details: 48 h; summary of the method: as §1
Culex pipiens pallens [9] = experiment: Insecticidal activity against fourth-instar larval stage of Culex pipiens pallens (mosquito) assessed as mortality at 0.50 mg/kg at 25 +/-1 degC after 2 days; details: 48 h; summary of the method: as §1
Mythimna separata [10] = experiment: Insecticidal activity against fourth-instar larval stage of Mythimna separata (Oriental armyworm) in compound pretreated corn leaves assessed as mortality at 5 mg/kg at 25 +/-1 degC measured after 2 days
Mythimna separata [11] = experiment: Insecticidal activity against fourth-instar larval stage of Mythimna separata (Oriental armyworm) in compound pretreated corn leaves assessed as mortality at 10 mg/kg at 25 +/-1 degC measured after 2 days
Mythimna separata [12] = experiment: Insecticidal activity against fourth-instar larval stage of Mythimna separata (Oriental armyworm) in compound pretreated corn leaves assessed as mortality at 20 mg/kg at 25 +/-1 degC measured after 2 days
Aphis fabae [13] = experiment: Toxic ratio, ratio of Chlorfenapyr LC50 to compound LC50 for apterous adult stage of Aphis fabae (black bean aphids) measured after 48 hr
Aphis fabae [14] = experiment: Insecticidal activity against apterous adult stage of Aphis fabae (black bean aphids) in soybean tender shoots assessed as mortality treated for 5 secs measured after 48 hr
Summary of the method: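 This was a slightly modified FAO dip test. Soybean tender shoots carrying 40-60 healthy apterous adult aphids were dipped in diluted compound for 5 s. Excess fluid was removed, and shoots were kept in a conditioned room. Mortality was scored at 48 h, with testing at 25 ± 1 °C.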

Nephotettix cincticeps [15] = experiment: Toxic ratio, ratio of Chlorfenapyr LC50 to compound LC50 for third-instar larval stage of Nephotettix cincticeps (green rice leafhopper) measured after 48 hr by seedling-dipping method
Nephotettix cincticeps [16] = experiment: Insecticidal activity against third instar larval stage of Nephotettix cincticeps (green rice leafhopper) in rice seedlings assessed as mortality treated for 15 secs before larval infestation measured after 48 hr by seedling-dipping method
Plutella xylostella [17] = experiment: Toxic ratio, ratio of Chlorfenapyr LC50 to compound LC50 for second-instar larval stage of Plutella xylostella (diamondback moth) by leaf disk assay

Structure (SMILES)	LC50 (Plutella xylostella [1])	RatioLC50 (Tetranychus cinnabarinus [2])	LC50 (Tetranychus cinnabarinus [3])	mortality at 50 mg/kg (Tetranychus cinnabarinus [4])	mortality at 100 mg/kg (Tetranychus cinnabarinus [5])	mortality at 200 mg/kg (Tetranychus cinnabarinus [6])	mortality at 0.1 mg/kg (Culex pipiens pallens [7])	mortality at 0.25 mg/kg (Culex pipiens pallens [8])	mortality at 0.5 mg/kg (Culex pipiens pallens [9])	mortality at 5 mg/kg (Mythimna separata [10])	mortality at 10 mg/kg (Mythimna separata [11])	mortality at 20 mg/kg (Mythimna separata [12])	RatioLC50 (Aphis fabae [13])	LC50 (Aphis fabae [14])	RatioLC50 (Nephotettix cincticeps [15])	LC50 (Nephotettix cincticeps [16])	RatioLC50 (Plutella xylostella [17])
CC(C)CC(=O)OCn1c(-c2ccc(Cl)cc2)c(C#N)c(Br)c1C(F)(F)F	1.88 µg/mL (≈ 4.05 µM)	2.65	0.43 µg/mL (≈ 0.927 µM)	100%	100%	100%	100%	100%	100%	0%	100%	100%	0.69	17.8 µg/mL (≈ 38.5 µM)	0.79	34.1 µg/mL (≈ 73.6 µM)	0.97
CCOCn1c(-c2ccc(Cl)cc2)c(C#N)c(Br)c1C(F)(F)F [CHLORFENAPYR]	1.82 µg/mL (≈ 4.46 µM)	1	1.14 µg/mL (≈ 2.8 µM)	93%	97%	100%	100%	100%	100%	0%	100%	100%	1	12.2 µg/mL (≈ 30 µM)	1	26.8 µg/mL (≈ 65.8 µM)	1
